Test results reported in paper PMC4232461 (Nature chemical biology, 2014).
Where a SMILES comes first, the peptide text is derived from it. The star is where a group is joined. Cbz = O=C(OCc1ccccc1)*

Biological target: Her3 (Homo sapiens, UniProt P21860)
Test: Western blot of Her3 level in PC9 GR4 cells
Assay type: cell-based
Conditions: combination with TX2-121-1 (0.5 μM), 116-9e 1.0 μM, 17-AAG 0.1 μM
Outline: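 Serum-starved PC9 GR4 cells were treated with test compounds, then stimulated for 30 min with 100 ng/ml NRG. Cells were lysed in Tris/NaCl/EDTA/1% NP-40 buffer with phosphatase and protease inhibitors, and protein was normalised by BCA. Lysates were resolved on 4–12% SDS-PAGE and PVDF blots were probed for p-Her3, Her3, p-Akt (Ser473), Akt, p-Erk1/2 (Thr202/Tyr204) and Erk1/2.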

Her3, sequence (P21860 20-1342): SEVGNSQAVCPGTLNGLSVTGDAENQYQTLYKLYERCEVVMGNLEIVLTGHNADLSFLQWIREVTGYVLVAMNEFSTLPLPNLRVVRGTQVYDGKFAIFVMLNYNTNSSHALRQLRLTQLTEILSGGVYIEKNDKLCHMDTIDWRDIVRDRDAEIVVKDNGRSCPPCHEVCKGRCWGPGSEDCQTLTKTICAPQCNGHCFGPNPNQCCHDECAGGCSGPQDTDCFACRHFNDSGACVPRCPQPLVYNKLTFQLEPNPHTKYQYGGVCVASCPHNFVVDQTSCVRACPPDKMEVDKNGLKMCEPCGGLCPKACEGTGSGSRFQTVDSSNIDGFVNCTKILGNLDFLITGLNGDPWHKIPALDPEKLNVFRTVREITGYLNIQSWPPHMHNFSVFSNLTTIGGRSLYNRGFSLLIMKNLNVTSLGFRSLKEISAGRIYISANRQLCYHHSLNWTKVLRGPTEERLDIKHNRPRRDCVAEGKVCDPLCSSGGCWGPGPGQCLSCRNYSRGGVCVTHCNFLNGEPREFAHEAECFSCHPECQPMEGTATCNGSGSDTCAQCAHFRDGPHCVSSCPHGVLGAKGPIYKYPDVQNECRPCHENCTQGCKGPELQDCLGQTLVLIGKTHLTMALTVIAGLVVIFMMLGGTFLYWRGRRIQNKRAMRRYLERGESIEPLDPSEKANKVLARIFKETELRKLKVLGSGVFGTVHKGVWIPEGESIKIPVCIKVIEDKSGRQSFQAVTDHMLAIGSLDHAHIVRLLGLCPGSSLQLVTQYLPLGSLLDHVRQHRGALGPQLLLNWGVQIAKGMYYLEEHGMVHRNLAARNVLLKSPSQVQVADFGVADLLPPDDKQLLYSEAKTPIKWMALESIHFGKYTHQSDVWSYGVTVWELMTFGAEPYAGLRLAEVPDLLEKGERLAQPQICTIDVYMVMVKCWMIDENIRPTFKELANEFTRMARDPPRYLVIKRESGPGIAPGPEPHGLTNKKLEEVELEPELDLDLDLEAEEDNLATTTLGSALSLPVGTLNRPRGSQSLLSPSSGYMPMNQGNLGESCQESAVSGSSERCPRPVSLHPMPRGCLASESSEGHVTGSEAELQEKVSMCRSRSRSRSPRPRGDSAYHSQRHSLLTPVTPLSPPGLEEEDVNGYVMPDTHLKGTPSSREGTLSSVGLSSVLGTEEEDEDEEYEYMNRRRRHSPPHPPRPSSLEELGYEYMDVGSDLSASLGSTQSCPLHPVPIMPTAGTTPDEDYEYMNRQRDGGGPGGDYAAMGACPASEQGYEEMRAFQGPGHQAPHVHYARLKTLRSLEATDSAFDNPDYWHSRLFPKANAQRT

| effect on TX2-121-1 induced Her3 degradation | Structure (SMILES) |
| --- | --- |
| enhanced degradation of Her3 | C=CCNC1=C2C[C@@H](C)C[C@H](OC)[C@H](O)[C@@H](C)/C=C(\C)[C@H](OC(N)=O)[C@@H](OC)/C=C\C=C(/C)C(=O)NC(=CC1=O)C2=O [17-AAG, 17-N-allylamino-17-demethoxygeldanamycin] |
| enhanced degradation of Her3 | CC1=C(C(=O)OCc2ccccc2)C(c2ccc(-c3ccccc3)cc2)NC(=O)N1CCCCCC(=O)O (stereo not drawn) [116-9e, 4-[1,1′-biphenyl]-4-yl-3,4-dihydro-6-methyl-2-oxo-5-[(phenylmethoxy)carbonyl]-1(2H)-pyrimidinehexanoic acid] |
| diminished | CC(C)C[C@@H](C=O)NC(=O)[C@H](CC(C)C)NC(=O)[C@H](CC(C)C)NC(=O)OCc1ccccc1 [MG132] (Cbz-Leu-Leu-Leu-aldehyde) |
